pIC50: −log10 of the molar value.
Legend:
HeLa [1] = experiment: Inhibitory concentration against human immunodeficiency virus type 1 (with K103N/G190A resistant mutation) was determined in HeLa-CD4 MAGI assay; assay type: functional, cell-based
Procedure, shortened: (§1)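 Tested against a panel of recombinant, isogenic HIV-1 viruses, wild type and NNRTI-resistant strains carrying engineered single or double RT mutations. The readout was IC50.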

HeLa [2] = experiment: Inhibitory concentration against human immunodeficiency virus type 1 (with V108I/Y181C resistant mutation) was determined in HeLa-CD4 MAGI assay; assay type: functional, cell-based; procedure, shortened: as §1
HeLa [3] = experiment: Inhibitory concentration against human immunodeficiency virus type 1 (with K103N/V108I resistant mutation) was determined in HeLa-CD4 MAGI assay; assay type: functional, cell-based; procedure, shortened: as §1
HeLa [4] = experiment: Inhibitory concentration against human immunodeficiency virus type 1 (with V106A resistant mutation) was determined in HeLa-CD4 MAGI assay; assay type: functional, cell-based; procedure, shortened: as §1
HeLa [5] = experiment: Inhibitory concentration against human immunodeficiency virus type 1 (with K103N resistant mutation) was determined in HeLa-CD4 MAGI assay; assay type: functional, cell-based; procedure, shortened: as §1
HeLa [6] = experiment: Inhibitory concentration against human immunodeficiency virus type 1 (with V106A/Y181C resistant mutation) was determined in HeLa-CD4 MAGI assay; assay type: functional, cell-based; procedure, shortened: as §1
HeLa [7] = experiment: Inhibitory concentration against human immunodeficiency virus type 1 (with G190A resistant mutation) was determined in HeLa-CD4 MAGI assay; assay type: functional, cell-based; procedure, shortened: as §1
MT4 [8] = experiment: Ratio of cytotoxic concentration to that of inhibitory concentration as selectivity index was determined by MT-4 assay; assay type: functional, Homo sapiens
Procedure, shortened: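 Index is the IC50 in uninfected MT4 cells divided by the antiviral IC50 in MT4 cells infected with wild-type HIV-1 or the nevirapine-resistant strain carrying RT mutation Y181C.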

MT4 [9] = experiment: Inhibitory concentration against nevirapine resistant strain (with Y181C mutation in HIV-1 RT gene) of human immunodeficiency virus type 1 was determined by MT-4 assay; assay type: functional, cell-based
HeLa [10] = experiment: Inhibitory concentration against human immunodeficiency virus type 1 (with K103N/Y181C resistant mutation) was determined in HeLa-CD4 MAGI assay; assay type: functional, cell-based; procedure, shortened: as §1
MT4 [11] = experiment: Inhibitory concentration against wild type human immunodeficiency virus type 1 was determined by MT-4 assay; assay type: functional, cell-based
HeLa [12] = experiment: Inhibitory concentration against human immunodeficiency virus type 1 (with V108I resistant mutation) was determined in HeLa-CD4 MAGI assay; assay type: functional, cell-based; procedure, shortened: as §1
HeLa [13] = experiment: Inhibitory concentration against human immunodeficiency virus type 1 (with Y181C resistant mutation) was determined in HeLa-CD4 MAGI assay; assay type: functional, cell-based; procedure, shortened: as §1
[14] = system: Human immunodeficiency virus 1; experiment: Inhibitory concentration against wild type human immunodeficiency virus type 1 was determined by recombinant virus assay; assay type: functional, organism-based
Procedure, shortened: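 Isogenic recombinant HIV-1 carrying wild-type RT, tested in parallel with a panel of NNRTI-resistant RT mutants built on the same background; activity reported as IC50.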

HeLa [15] = experiment: Inhibitory concentration against human immunodeficiency virus type 1 (with Y188C resistant mutation) was determined in HeLa-CD4 MAGI assay; assay type: functional, cell-based; procedure, shortened: as §1

Row | SMILES | pIC50 (HeLa [1]) | pIC50 (HeLa [2]) | pIC50 (HeLa [3]) | pIC50 (HeLa [4]) | pIC50 (HeLa [5]) | pIC50 (HeLa [6]) | pIC50 (HeLa [7]) | Ratio (MT4 [8]) | pIC50 (MT4 [9]) | pIC50 (HeLa [10]) | pIC50 (MT4 [11]) | pIC50 (HeLa [12]) | pIC50 (HeLa [13]) | pIC50 [14] | pIC50 (HeLa [15])
1 | CCCc1c(O)nc2ccc(F)c([N+](=O)[O-])c2c1OCC1CCC1 | < 5.70 | < 5.70 | < 5.70 | < 5.70 | < 5.70 | 6.00 | 6.27 | >8000 | 5.74 | < 5.70 | 5.92 | ~6.00 | < 5.70 | 5.96 | 6.60
2 | CCCc1c(O)nc2ccc(Cl)cc2c1OCC1CC1 | < 5.70 | 5.77 | < 5.70 | 6.20 | < 5.70 | < 5.70 | 7.31 | >40000 | 5.08 | < 5.70 | 5.96 | 6.70 | 6.68 | 6.92 | 7.05
3 | CCCc1c(O)nc2ccc(Cl)cc2c1OC#CC1CC1 | 6.52 | 6.64 | 5.85 | 6.66 | < 5.70 | 6.92 | 7.82 | >8000 | 6.92 | 5.74 | 6.96 | 7.22 | 7.04 | 7.42 | 7.15
4 | CCCc1c(O)nc2ccc(OC)cc2c1OC1CCCC1 | < 5.70 | < 5.70 | < 5.70 | < 5.70 | < 5.70 | < 5.70 | 6.15 | >40000 | 4.62 | < 5.70 | 6.00 | 6.27 | 6.15 | 6.38 | 6.80
5 | CCOc1c(O)nc2ccc(Cl)cc2c1OCC1CCC1 | < 5.70 | < 5.70 | < 5.70 | < 5.70 | < 5.70 | < 5.70 | 6.77 | >8000 | 5.68 | < 5.70 | 6.54 | 6.05 | < 5.70 | 6.47 | 6.41
6 | CC(C)Cc1c(O)nc2ccc(Cl)cc2c1OC1CCCC1 | < 5.70 | 5.96 | < 5.70 | 5.82 | < 5.70 | < 5.70 | 7.38 | >40000 | 5.80 | < 5.70 | 7.28 | 6.55 | 7.43 | 6.82 | 7.23
7 | CCCc1c(O)nc2ccc(Br)cc2c1OC1CCCC1 | < 5.70 | 6.28 | < 5.70 | 6.37 | < 5.70 | < 5.70 | 7.49 | >40000 | 5.77 | < 5.70 | 6.92 | 6.92 | < 5.70 | 7.31 | 8.05
8 | CCCc1c(O)nc2cc(OC)ccc2c1OCC1CCC1 | < 5.70 | < 5.70 | < 5.70 | < 5.70 | < 5.70 | < 5.70 | < 5.70 | >8000 | < 5.10 | < 5.70 | < 5.10 | < 5.70 | < 5.70 | < 5.70 | < 5.70
9 | CCCc1c(O)nc2ccc(Cl)cc2c1OCC1CCCCC1 | < 5.70 | 6.00 | < 5.70 | < 5.70 | < 5.70 | < 5.70 | 6.59 | >40000 | 5.89 | < 5.70 | 5.29 | < 5.70 | 6.16 | 5.92 | 7.64
10 | CC(C)c1c(OC2CCCCC2)c2cc(Cl)ccc2[nH]c1=O | 6.72 | ~6.10 | < 5.70 | 5.96 | 6.77 | 6.37 | 7.57 | >40000 | 6.44 | < 5.70 | 7.64 | 6.96 | 5.85 | 7.42 | 7.92
11 | CC(C)c1c(O)nc2ccc(Cl)cc2c1OCC1CCC1 | 6.25 | 6.36 | < 5.70 | 6.42 | 6.25 | 5.72 | 8.05 | >500 | 6.64 | < 5.70 | 7.54 | 7.10 | 6.68 | 7.82 | 7.49
12 | CCCc1c(O)nc2ccc(C)cc2c1OC1CCCC1 | < 5.70 | < 5.70 | < 5.70 | < 5.70 | < 5.70 | < 5.70 | 6.82 | >40000 | 5.19 | < 5.70 | 6.01 | 6.15 | 6.39 | 6.40 | 6.62
13 | CCC(C)C#COc1c(C(C)C)c(O)nc2ccc(F)cc12 (stereo not given) | 6.64 | 6.85 | < 5.70 | 6.38 | 6.27 | 6.89 | 7.68 | >6500 | 7.49 | 6.19 | 7.77 | 6.96 | 7.08 | 7.55 | 7.68
14 | CCCc1c(O)nc2ccc(F)cc2c1OCC1CCC1 | < 5.70 | 6.25 | < 5.70 | 5.77 | 5.74 | 5.77 | 7.34 | >8000 | 6.72 | < 5.70 | 7.16 | 6.54 | 6.62 | 7.20 | 7.22
15 | CCc1c(O)nc2ccc(F)cc2c1OC#CC1CC1 | 7.17 | 6.89 | 6.62 | 6.47 | 6.38 | 6.64 | 8.22 | >8000 | 7.82 | 6.52 | 7.60 | 7.22 | 7.62 | 7.60 | 7.00
